In brackets after ≈: the same amount, converted by molar mass. Activity calls are given as the source filed them. The rule behind the calls is not given here.
Assays:
Staphylococcus aureus [1] = experiment: Antibacterial activity against methicillin-resistant Staphylococcus aureus ATCC 33591 after 24 hrs by tecan plate reader analysis; assay type: functional; details: ATCC 33591, 24 h
How it was run: (§1)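 Colony grown 24 h on NB agar at 37 °C, then 6 h in nutrient broth to mid-log (10⁸ CFU/mL by drop plating), diluted to 10⁵ CFU/mL in Mueller Hinton broth; added 9:1 to two-fold serial compound dilutions in MHB. Incubated 24 h, 37 °C; OD600 read. Triplicate per concentration, experiment run twice; MIC taken from the range of triplicate OD values.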

Pseudomonas aeruginosa = experiment: Antibacterial activity against Pseudomonas aeruginosa MTCC 424 after 24 hrs by tecan plate reader analysis; assay type: functional
How it was run: (§2)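 Broth microdilution MIC. Glycerol stocks grown on MacConkey agar 24 h at 37 °C, then a single colony in nutrient broth 6 h to mid-log (~10⁸ CFU/mL). Cells diluted to 10⁵ CFU/mL in Mueller Hinton broth and added to two-fold compound dilutions. Incubated 24 h at 37 °C, OD600 read. Triplicate wells, experiment run twice.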

[2] = Hemolytic activity in human erythrocytes after 1 hr; assay type: ADME, cell-based, Erythrocyte
How it was run: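 Heparinized donor blood. Erythrocytes washed three times in PBS and resuspended to 5 vol%, then mixed 3:1 with compound serially diluted in water. Incubated 1 h at 37 °C and centrifuged. Supernatant A540 read; % hemolysis relative to water and 0.1 vol% Triton-X controls.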

Escherichia coli = experiment: Antibacterial activity against Escherichia coli MTCC 443 after 24 hrs by tecan plate reader analysis; assay type: functional; how it was run: as §2
Klebsiella pneumoniae = experiment: Antibacterial activity against Klebsiella pneumoniae ATCC 700603 after 24 hrs by tecan plate reader analysis; assay type: functional; how it was run: as §2
Acinetobacter baumannii = experiment: Antibacterial activity against Acinetobacter baumannii MTCC 1425 after 24 hrs by tecan plate reader analysis; assay type: functional; how it was run: as §2
[3] = Selectivity index, ratio of HC50 for human erythrocytes to MIC for Escherichia coli MTCC 443; assay type: toxicity; details: read-out: Selectivity Index
Staphylococcus aureus [4] = experiment: Bactericidal activity against metabolically inactive stationary phase methicillin-resistant Staphylococcus aureus ATCC 33591 assessed as reduction in bacterial colony formation at 32 ug/ml incubated for 6 hrs followed by plating on agar plate for 24 hrs by visual counting analysis; assay type: functional, organism-based
Staphylococcus aureus [5] = experiment: Antibiofilm activity against Staphylococcus aureus ATCC 33591 assessed as reduction in biofilm biomass at 32 ug/ml incubated for 24 hrs followed by plating on agar plate for 24 hrs by crystal violet staining assay relative to control; assay type: functional; details: ATCC 33591, 24 h
How it was run: (§3)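 Biofilms grown 24 h static at 37 °C on coverslips (10⁵ CFU/mL in nutrient broth, 1% glucose, 1% NaCl) and treated 24 h, then PBS-washed, air-dried 10–15 min, stained with 0.1% w/v crystal violet 5–10 min, washed, dye recovered in 95% ethanol; OD 522 nm read. Run twice, mean with standard deviation.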

Staphylococcus aureus [6] = experiment: Antibacterial activity against vancomycin-resistant Staphylococcus aureus clinical isolate 1 after 24 hrs by tecan plate reader analysis; assay type: functional; details: clinical isolate 1, 24 h; how it was run: as §1
Staphylococcus aureus [7] = experiment: Antibiofilm activity against Staphylococcus aureus R3545 assessed as reduction in biofilm biomass at 32 ug/ml incubated for 24 hrs followed by plating on agar plate for 24 hrs by crystal violet staining assay relative to control; assay type: functional; details: R3545, 24 h; how it was run: as §3
Staphylococcus aureus [8] = experiment: Antibacterial activity against vancomycin-resistant Staphylococcus aureus clinical isolate 4 after 24 hrs by tecan plate reader analysis; assay type: functional; details: clinical isolate 4, 24 h; how it was run: as §1
Staphylococcus aureus [9] = experiment: Bactericidal activity against metabolically inactive stationary phase methicillin-resistant Staphylococcus aureus R3545 assessed as reduction in bacterial colony formation at 32 ug/ml incubated for 6 hrs followed by plating on agar plate for 24 hrs by visual counting analysis; assay type: functional, organism-based
Staphylococcus aureus [10] = experiment: Antibacterial activity against methicillin-resistant Staphylococcus aureus R3890 clinical isolate after 24 hrs by tecan plate reader analysis; assay type: functional; details: R3890, 24 h; how it was run: as §1
Staphylococcus aureus [11] = experiment: Antibacterial activity against methicillin-resistant Staphylococcus aureus R3545 clinical isolate after 24 hrs by tecan plate reader analysis; assay type: functional; details: R3545, 24 h; how it was run: as §1
Staphylococcus aureus [12] = experiment: Antibacterial activity against methicillin-resistant Staphylococcus aureus R3889 clinical isolate after 24 hrs by tecan plate reader analysis; assay type: functional; details: R3889, 24 h; how it was run: as §1
[13] = Klebsiella pneumoniae, 700603, 24 h

Molecule | MIC (Staphylococcus aureus [1]) [µg/mL] | MIC (Pseudomonas aeruginosa; MTCC 424, 24 h) [µg/mL] | HC50 at 1 h [2] [µg/mL] | MIC (Escherichia coli; MTCC 443, 24 h) [µg/mL] | MIC (Klebsiella pneumoniae; [13]) [µg/mL] | MIC (Acinetobacter baumannii; MTCC 1425, 24 h) [µg/mL] | further results
CCCCCCCCCCNC(=O)C[N+](C)(CCO)CCCCCCCCCC[N+](C)(CCO)CC(=O)NCCCCCCCCCC.[Br-].[Br-] (centres undefined) | 0.5 | 8 | 18 | 2 | 4 | 1 | –
CCCCCCCCCCCCNC(=O)C[N+](C)(CCO)CCCCCCCCCCCC[N+](C)(CCO)CC(=O)NCCCCCCCCCCCC.[Br-].[Br-] (centres undefined) | 2 to 4 | 64 | 22 | 32 | 128 to 256 | 32 | –
CCCCCCCCNC(=O)C[N+](C)(CCO)CCCCCCCCCCCC[N+](C)(CCO)CC(=O)NCCCCCCCC.[Br-].[Br-] (centres undefined) | 0.25 | 4 | 12 | 0.5 to 1 | 2 | 2 | –
CCCCCCNC(=O)C[N+](C)(CCO)CCC[N+](C)(CCO)CC(=O)NCCCCCC.O=C([O-])C(F)(F)F.O=C([O-])C(F)(F)F (centres undefined) | 256 | > 256 | > 1020 | > 256 | > 256 | > 256 | –
CCCCCCCCCCNC(=O)C[N+](C)(CCO)CCCCCCCC[N+](C)(CCO)CC(=O)NCCCCCCCCCC.[Br-].[Br-] (centres undefined) | 0.5 | 4 | 25 | 1 | 2 | 1 | –
CCCCCCCCCCNC(=O)C[N+](C)(CCO)CCC[N+](C)(CCO)CC(=O)NCCCCCCCCCC.[Br-].[Br-] (centres undefined) | 1 | 2 | 34 | 1 | 4 | 2 | –
CCCCCCCCNC(=O)C[N+](C)(CCO)CCC[N+](C)(CCO)CC(=O)NCCCCCCCC.[Br-].[Br-] (centres undefined) | 2 | 8 | 178 | 16 | 32 | 32 | –
CCCCCCCCNC(=O)C[N+](C)(CCO)CCCCCCCC[N+](C)(CCO)CC(=O)NCCCCCCCC.[Br-].[Br-] (centres undefined) | 0.5 to 1 | 16 | 61 | 1 to 2 | 8 | 8 | –
CCCCCCCCCCCCNC(=O)C[N+](C)(CCO)CCCCCC[N+](C)(CCO)CC(=O)NCCCCCCCCCCCC.[Br-].[Br-] (centres undefined) | 1 to 2 | 128 to 256 | 31 | 8 | 128 | 4 | –
CCCCCCCCNC(=O)C[N+](C)(CCO)CCCCCCCCCC[N+](C)(CCO)CC(=O)NCCCCCCCC.[Br-].[Br-] (centres undefined) | 0.25 to 0.5 | 4 | 28 | 0.5 | 4 | 4 | –
CCCCCCCCCCCCNC(=O)C[N+](C)(CCO)CCCCCCCC[N+](C)(CCO)CC(=O)NCCCCCCCCCCCC.[Br-].[Br-] (centres undefined) | 2 | 64 to 128 | 29 | 32 | 64 | 4 | –
CCCCCCCCCCCCNC(=O)C[N+](C)(CCO)CCC[N+](C)(CCO)CC(=O)NCCCCCCCCCCCC.[Br-].[Br-] (centres undefined) | 2 | 64 to 128 | 37 | 16 | 128 to 256 | 8 | –
CCCCCCNC(=O)C[N+](C)(CCO)CCCCCCCCCC[N+](C)(CCO)CC(=O)NCCCCCC.O=C([O-])C(F)(F)F.O=C([O-])C(F)(F)F (centres undefined) | 8 | 256 | > 1020 | 8 | > 256 | 256 | selectivity ratio [3]: 125
CCCCCCNC(=O)C[N+](C)(CCO)CCCCCCCC[N+](C)(CCO)CC(=O)NCCCCCC.O=C([O-])C(F)(F)F.O=C([O-])C(F)(F)F (centres undefined) | 128 | > 256 | > 1020 | 256 | > 256 | > 256 | –
CN[C@H](CC(C)C)C(=O)N[C@H]1C(=O)N[C@@H](CC(N)=O)C(=O)N[C@H]2C(=O)N[C@H]3C(=O)N[C@H](C(=O)N[C@H](C(=O)O)c4cc(O)cc(O)c4-c4cc3ccc4O)[C@H](O)c3ccc(c(Cl)c3)Oc3cc2cc(c3O[C@@H]2O[C@H](CO)[C@@H](O)[C@H](O)[C@H]2O[C@H]2C[C@](C)(N)[C@H](O)[C@H](C)O2)Oc2ccc(cc2Cl)[C@H]1O [VANCOMYCIN] | 0.5 to 1 (≈ 0.345 to 0.69 µM) | – | – | – | – | – | Activity (Staphylococcus aureus [4]): inactive; inhibition at 32 µg/mL (Staphylococcus aureus [5]): 10%; MIC (Staphylococcus aureus [6]): 512 µg/mL (≈ 353 µM); inhibition at 32 µg/mL (Staphylococcus aureus [7]): 10%; MIC (Staphylococcus aureus [8]): 512 µg/mL (≈ 353 µM); Activity (Staphylococcus aureus [9]): inactive
COc1cccc(OC)c1C(=O)N[C@@H]1C(=O)N2[C@@H]1SC(C)(C)[C@@H]2C(=O)O [METHICILLIN] | > 32 | – | – | – | – | – | MIC (Staphylococcus aureus [10]): > 32 µg/mL; MIC (Staphylococcus aureus [11]): 16 to 32 µg/mL (≈ 42.1 to 84.1 µM); MIC (Staphylococcus aureus [12]): 16 to 32 µg/mL (≈ 42.1 to 84.1 µM)
CCCCCCNC(=O)C[N+](C)(CCO)CCCCCC[N+](C)(CCO)CC(=O)NCCCCCC.O=C([O-])C(F)(F)F.O=C([O-])C(F)(F)F (centres undefined) | 256 | > 256 | > 1020 | > 256 | > 256 | > 256 | –
CCCCCCCCCCCCNC(=O)C[N+](C)(CCO)CCCCCCCCCC[N+](C)(CCO)CC(=O)NCCCCCCCCCCCC.[Br-].[Br-] (centres undefined) | 4 | 64 to 128 | 32 | 32 | 64 to 128 | 8 | –
CCCCCCCCCCNC(=O)C[N+](C)(CCO)CCCCCC[N+](C)(CCO)CC(=O)NCCCCCCCCCC.[Br-].[Br-] (centres undefined) | 0.5 | 4 | 31 | 1 | 2 to 4 | 2 | –
COLISTIN | – | – | – | – | – | – | MIC (Pseudomonas aeruginosa): 1 µg/mL; MIC (Escherichia coli): 1 µg/mL; MIC (Klebsiella pneumoniae): 1 µg/mL; MIC (Acinetobacter baumannii): 0.5 µg/mL
CCCCCCCCCCNC(=O)C[N+](C)(CCO)CCCCCCCCCCCC[N+](C)(CCO)CC(=O)NCCCCCCCCCC.[Br-].[Br-] (centres undefined) | 2 | 32 | 16 | 4 | 16 | 2 | –
